According to ChEMBL document CHEMBL3758106, “Antitumor Activity of Americanin A Isolated from the Seeds of Phytolacca americana by Regulating the ATM/ATR Signaling Pathway and the Skp2-p27 Axis in Human Colon Cancer Cells” (J Nat Prod, 2015):
Calls of active or inactive are those of the source. No cut-off for these calls is given here.

How the values were obtained:
RKO = assay: Antiproliferative activity against human RKO cells after 24 to 72 hrs by SRB assay; type: functional, cell-based
How it was run: (§1)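 Cells grown in 96-well plates (RPMI 1640; MRC-5 in MEM, 10% FBS, antibiotics) with compound […]; fixed in 10% TCA 30 min at 4 °C, stained 0.4% SRB in 1% acetic acid 1 h, dye dissolved in 10 mM Tris pH 10.0, A515 read; viability as % of solvent control, IC50 by nonlinear regression; mean of three independent experiments.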

[1] = Upregulation of MDM2 expression in human HCT116 cells at 7.5 to 30 uM after 24 hrs by Western blot analysis; type: functional, cell-based; conditions: HCT-116
CAKI-1 = assay: Antiproliferative activity against human CAKI-1 cells after 24 to 72 hrs by SRB assay; type: functional, cell-based; how it was run: as §1
[2] = Downregulation of cyclin A expression in human HCT116 cells at 7.5 to 30 uM after 24 hrs by Western blot analysis; type: functional, cell-based; conditions: HCT-116
How it was run: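 HCT116 cells exposed 24 h in complete medium; lysed in RIPA buffer (pH 8.0), protein by BCA, equal loads run on 8–13% SDS-PAGE, PVDF transfer, blocked in 5% BSA/TBST, primary antibodies overnight at 4 °C, HRP secondaries 2 h RT, ECL detection; β-actin as loading control.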

[3] = Antitumor activity against human HCT116 cells xenografted in nude mouse assessed as tumor growth inhibition at 5 mg/kg, ip administered 3 times per week measured on day 41; type: functional; conditions: HCT-116, ip, 984 h, read-out: TGI
How it was run: (§2)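 Nude mice given 2 × 10^6 HCT116 cells subcutaneously in flank; at ~120 mm3 randomised, six per group; ip dosing in 200 μL, test agent 5 or 10 mg/kg three times weekly, irinotecan 10 mg/kg once weekly; tumour volume measured twice weekly to day 41; body weight tracked for toxicity.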

HCT-116 [4] = assay: Induction of apoptosis in human HCT116 cells assessed as viable cells at 7.5 uM after 48 hrs by annexin V-FITC/propidium iodide staining-based flow cytometric analysis (reference value: 91.2%); type: functional; conditions: HCT-116, 48 h, read-out: Activity
HCT-116 [5] = assay: Induction of apoptosis in human HCT116 cells assessed as early apoptotic cells at 7.5 uM after 48 hrs by annexin V-FITC/propidium iodide staining-based flow cytometric analysis (reference value: 1.6%); type: functional
[6] = Downregulation of phosphorylated ATM expression in human HCT116 cells at 30 uM after 1 hr by Western blot analysis; type: functional, cell-based; conditions: HCT-116, TDE = time-dependent effect
How it was run: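 HCT116 cells exposed for 1 h in complete medium; RIPA lysates quantified by BCA, equal protein separated on 8–13% SDS-PAGE, transferred to PVDF, probed with primary antibodies overnight at 4 °C and HRP secondaries, chemiluminescence read-out.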

HCT-116 [7] = assay: Induction of cell cycle arrest in human HCT116 cells assessed as accumulation at G2/M phase at 15 uM after 48 hrs by propidium iodide staining-based flow cytometric analysis in presence of RNase A (reference value: 19.7%); type: functional
HCT-116 [8] = assay: Induction of apoptosis in human HCT116 cells assessed as late apoptotic cells at 30 uM after 48 hrs by annexin V-FITC/propidium iodide staining-based flow cytometric analysis (reference value: 5.2%); type: functional
HCT-116 [9] = assay: Induction of apoptosis in human HCT116 cells assessed as increase in Bim expression after 48 hrs by Western blot analysis; type: functional, cell-based
How it was run: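 Cells treated for 48 h and lysed in RIPA buffer (pH 8.0). Total protein was measured by BCA, and equal protein was resolved on 8−13% SDS-PAGE and moved to PVDF. Membranes were blocked in 5% BSA/TBST and given primary antibody overnight at 4 °C, then an HRP secondary for 2 h at RT. Detection by enhanced chemiluminescence.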

HCT-116 [10] = assay: Induction of apoptosis in human HCT116 cells assessed as cleaved caspase 3 level at 30 uM up to 24 hrs by Western blot analysis; type: functional, cell-based
HCT-116 [11] = assay: Induction of morphological change in human HCT116 cells assessed as loss of contact with surface of culture dish at 30 uM after 24 to 48 hrs by phase contrast microscopic analysis; type: functional, cell-based
How it was run: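 HCT116 cells incubated with compound for 24 h, then viewed and photographed under phase-contrast microscopy; also examined at 48 h.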

[12] = Antitumor activity against human HCT116 cells xenografted in nude mouse assessed as tumor growth inhibition at 10 mg/kg, ip administered 3 times per week measured on day 41; type: functional; conditions: HCT-116, ip, 984 h, read-out: TGI; how it was run: as §2
HCT-116 [13] = assay: Induction of cell cycle arrest in human HCT116 cells assessed as accumulation at sub-G1 phase at 30 uM after 24 hrs by propidium iodide staining-based flow cytometric analysis in presence of RNase A (reference value: 1.5%); type: functional
HCT-116 [14] = assay: Induction of cell cycle arrest in human HCT116 cells assessed as accumulation at sub-G1 phase at 15 uM after 24 hrs by propidium iodide staining-based flow cytometric analysis in presence of RNase A (reference value: 1.5%); type: functional
HCT-116 [15] = assay: Induction of apoptosis in human HCT116 cells assessed as viable cells at 30 uM after 48 hrs by annexin V-FITC/propidium iodide staining-based flow cytometric analysis (reference value: 91.2%); type: functional; conditions: HCT-116, 48 h, read-out: Activity
HCT-116 [16] = assay: Induction of apoptosis in human HCT116 cells assessed as late apoptotic cells at 30 uM after 48 hrs by annexin V-FITC/propidium iodide staining-based flow cytometric analysis in presence of NAC (reference value: 7.2%); type: functional
HCT-116 [17] = assay: Induction of cell cycle arrest in human HCT116 cells assessed as accumulation at sub-G1 phase at 7.5 uM after 24 hrs by propidium iodide staining-based flow cytometric analysis in presence of RNase A (reference value: 1.5%); type: functional
[18] = Antiproliferative activity against human HCT116 cells assessed as cell viability after 24 hrs by SRB assay; type: functional, cell-based; conditions: HCT-116, 24 h
How it was run: (§3)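 HCT116 cells in 96-well plates exposed 24, 48 or 72 h; TCA fixation, 0.4% SRB staining, dye solubilised in 10 mM Tris pH 10.0, absorbance at 515 nm; viability relative to solvent-treated control.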

HCT-116 [19] = assay: Induction of apoptosis in human HCT116 cells assessed as late apoptotic cells at 15 uM after 48 hrs by annexin V-FITC/propidium iodide staining-based flow cytometric analysis (reference value: 5.2%); type: functional
HCT-116 [20] = assay: Induction of cell cycle arrest in human HCT116 cells assessed as accumulation at G0/G1 phase at 30 uM after 24 hrs by propidium iodide staining-based flow cytometric analysis in presence of RNase A (reference value: 64.6%); type: functional
[21] = Upregulation of phosphorylated ATR expression in human HCT116 cells at 1 hr by Western blot analysis; type: functional, cell-based; conditions: HCT-116
[22] = Antiproliferative activity against human HCT116 cells assessed as cell viability after 48 hrs by SRB assay; type: functional, cell-based; conditions: HCT-116, 48 h; how it was run: as §3
[23] = Antiproliferative activity against p53-expressing human HCT116 cells assessed as cell viability after 72 hrs by SRB assay; type: functional, cell-based; conditions: HCT-116, 72 h
How it was run: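 p53 wild-type and p53-null HCT116 cells in 96-well plates treated 72 h; SRB assay (TCA fix, SRB stain, Tris pH 10.0 solubilisation, A515); viability vs solvent control, IC50 by nonlinear regression.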

For O=C/C=C/c1ccc2c(c1)O[C@@H](CO)[C@H](c1ccc(O)c(O)c1)O2 [AMERICANIN A], the IC50 (RKO) was 24.4 µM, the Activity [1] was “Active” and the IC50 (CAKI-1) was 66.4 µM. For the same compound, the Activity [2] was “Active”, the inhibition in vivo at 5 mg/kg [3] was 45% and the viability at 7.5 µM (HCT-116 [4]) was 84.6%. The Activity (HCT-116 [5]) was 3%, the Activity [6] was “tde” and the Activity (HCT-116 [7]) was 20.3%. The Activity (HCT-116 [8]) was 18.9%, the Activity (HCT-116 [9]) was “Dose-dependent effect” and the Activity (HCT-116 [10]) was “Active”. For the same compound, the Activity (HCT-116 [11]) was “Active”, the inhibition in vivo at 10 mg/kg [12] was 55.7% and the Activity (HCT-116 [13]) was 4%. The Activity (HCT-116 [14]) was 3%, the viability at 30 µM (HCT-116 [15]) was 30.6% and the Activity (HCT-116 [16]) was 18.9%. For the same compound, the Activity (HCT-116 [17]) was 1.9%, the IC50 [18] was 24.1 µM and the Activity (HCT-116 [19]) was 11.1%. The Activity (HCT-116 [20]) was 39%, the Activity [21] was “Dose-dependent effect” and the IC50 [22] was 9.6 µM. The IC50 [23] was 8.3 µM.
